{"data": "Results of several laboratories", "Tspo": "Translocator protein (Tspo, Rattus norvegicus, UniProt P16257)", "GLP2R": "Glucagon-like peptide 2 receptor (GLP2R, Homo sapiens, UniProt O95838)", "Melanocortin receptor 4": "Melanocortin receptor 4 (Mus musculus, UniProt P56450)", "note": "Each line is one published result; the experiments were not run side by side. pEC50, pKd, pKi: −log10 of the molar value."}
{"Structure (SMILES)": "CNc1nc(C#Cc2ccccc2)nc2c1ncn2[C@H]1[C@H](O)[C@H](O)[C@@H]2C[C@@H]21", "target": "Tspo", "observed": "ligand displacement", "technique": "radioligand", "quantity": "pKi", "result": "< 5.00"}
{"Structure (SMILES)": "CC/C=C\\C/C=C\\C/C=C\\C/C=C\\C/C=C\\CCCC(=O)O", "target": "Peroxisome proliferator-activated receptor delta (PPARD, Homo sapiens, UniProt Q03181)", "observed": "reporter gene", "mode": "agonist", "technique": "luciferase", "quantity": "pEC50", "result": 4.04}
{"Structure (SMILES)": "CC[C@H](C)[C@H](NC(=O)[C@H](CO)NC(=O)[C@H](Cc1ccc(O)cc1)NC(=O)[C@H](CC(=O)O)NC(=O)[C@H](CO)NC(=O)[C@@H](NC(=O)[C@H](Cc1ccccc1)NC(=O)[C@@H](NC(=O)CNC(=O)[C@H](CCC(=O)O)NC(=O)[C@H](C)NC(=O)[C@@H](N)Cc1ccc(O)cc1)[C@@H](C)O)[C@@H](C)CC)C(=O)N[C@@H](C)C(=O)N[C@@H](CCSC)C(=O)N[C@@H](CC(=O)O)C(=O)N[C@@H](CCCCN)C(=O)N[C@H](C(=O)N[C@@H](Cc1c[nH]cn1)C(=O)N[C@@H](CCC(N)=O)C(=O)N[C@@H](CCC(N)=O)C(=O)N[C@@H](CC(=O)O)C(=O)N[C@@H](Cc1ccccc1)C(=O)N[C@H](C(=O)N[C@@H](CC(N)=O)C(=O)N[C@@H](Cc1c[nH]c2ccccc12)C(=O)N[C@@H](CC(C)C)C(=O)N[C@@H](CC(C)C)C(=O)N[C@@H](C)C(=O)N[C@@H](CCC(N)=O)C(=O)N[C@@H](CCCCN)C(=O)NCC(=O)N[C@@H](CCCCN)C(=O)N[C@@H](CCCCN)C(=O)N[C@@H](CC(N)=O)C(=O)N[C@@H](CC(=O)O)C(=O)N[C@@H](Cc1c[nH]c2ccccc12)C(=O)N[C@@H](CCCCN)C(=O)N[C@@H](Cc1c[nH]cn1)C(=O)N[C@@H](CC(N)=O)C(=O)N[C@H](C(=O)N[C@H](C(=O)N[C@@H](CCC(N)=O)C(=O)O)[C@@H](C)O)[C@@H](C)CC)C(C)C)[C@@H](C)CC", "target": "GLP2R", "observed": "reporter gene", "mode": "agonist", "technique": "luciferase", "quantity": "pEC50", "result": "< 6.00"}
{"Structure (SMILES)": "CNc1nc(C#Cc2ccc(Cl)s2)nc2c1ncn2[C@H]1[C@H](O)[C@H](O)[C@]2(C(=O)O)C[C@H]12", "target": "Tspo", "observed": "ligand displacement", "technique": "radioligand", "quantity": "pKi", "result": "< 5.00"}
{"Structure (SMILES)": "O=C(OC[C@H]1O[C@@H](OC(=O)c2cc(O)c(O)c(OC(=O)c3cc(O)c(O)c(O)c3)c2)[C@H](OC(=O)c2cc(O)c(O)c(OC(=O)c3cc(O)c(O)c(O)c3)c2)[C@@H](OC(=O)c2cc(O)c(O)c(OC(=O)c3cc(O)c(O)c(O)c3)c2)[C@@H]1OC(=O)c1cc(O)c(O)c(OC(=O)c2cc(O)c(O)c(O)c2)c1)c1cc(O)c(O)c(OC(=O)c2cc(O)c(O)c(O)c2)c1", "target": "Replicase polyprotein 1ab, main protease (rep, Severe acute respiratory syndrome coronavirus 2, UniProt P0DTD1)", "observed": "binding", "technique": "SPR", "quantity": "pKd", "result": 5.96}
{"Structure (SMILES)": "O=C(Nc1ccncc1)c1cn(Cc2ccc(Cl)c(Cl)c2)c(=O)c2cnn(C3CCNCC3)c12", "target": "Fascin (FSCN1, Homo sapiens, UniProt Q16658)", "observed": "binding", "technique": "ITC", "quantity": "pKd", "result": 7.35}
{"Structure (SMILES)": "CC[C@H](C)[C@H](NC(=O)[C@H](Cc1ccccc1)NC(=O)[C@H](CCC(=O)O)NC(=O)[C@H](CCCCN)NC(=O)[C@H](C)NC(=O)[C@H](C)NC(=O)[C@H](CCC(N)=O)NC(=O)CNC(=O)[C@H](CCC(=O)O)NC(=O)[C@H](CC(C)C)NC(=O)[C@H](Cc1ccc(O)cc1)NC(=O)[C@H](CO)NC(=O)[C@H](CO)NC(=O)[C@@H](NC(=O)[C@H](CC(=O)O)NC(=O)[C@H](CO)NC(=O)[C@@H](NC(=O)[C@H](Cc1ccccc1)NC(=O)[C@@H](NC(=O)CNC(=O)[C@H](CCC(=O)O)NC(=O)[C@H](C)NC(=O)[C@@H](N)Cc1c[nH]cn1)[C@@H](C)O)[C@@H](C)O)C(C)C)C(=O)N[C@@H](C)C(=O)N[C@@H](Cc1c[nH]c2ccccc12)C(=O)N[C@@H](CC(C)C)C(=O)N[C@H](C(=O)N[C@@H](CCCCN)C(=O)NCC(=O)N[C@@H](CCCN=C(N)N)C(=O)NCC(=O)O)C(C)C", "target": "GLP2R", "observed": "reporter gene", "mode": "agonist", "technique": "luciferase", "quantity": "pEC50", "result": "< 6.00"}
{"Structure (SMILES)": "CSCC[C@H](NC(=O)[C@@H](NC(=O)[C@@H](N)Cc1ccc(O)cc1)C(C)C)C(=O)NCC(=O)O", "target": "Melanocortin receptor 4", "observed": "reporter gene", "mode": "agonist", "quantity": "pEC50", "result": "< 4.00"}
{"Structure (SMILES)": "CCOC(=O)[C@@]12C[C@@H]1[C@@H](n1ccc3c(NC)nc(I)nc31)[C@H](O)[C@@H]2O", "target": "Tspo", "observed": "ligand displacement", "technique": "radioligand", "quantity": "pKi", "result": "< 5.00"}
{"Structure (SMILES)": "CSCC[C@H](NC(=O)[C@@H](NC(=O)[C@@H](N)Cc1ccc(O)cc1)C(C)C)C(=O)NCC(=O)N[C@@H](Cc1c[nH]cn1)C(=O)N[C@@H](Cc1ccccc1)C(=O)N[C@@H](CCCNC(=N)N)C(=O)N[C@@H](Cc1c[nH]c2ccccc12)C(=O)N[C@@H](CC(=O)O)C(=O)N[C@@H](CCCNC(=N)N)C(=O)O", "target": "Melanocortin receptor 4", "observed": "reporter gene", "mode": "agonist", "quantity": "pEC50", "result": 6.18}
{"Structure (SMILES)": "CNC(=O)[C@@]12C[C@@H]1[C@@H](n1cnc3c(NC4CC4c4ccccc4)nc(C#Cc4ccccc4)nc31)[C@H](O)[C@@H]2O (mixture of isomers)", "target": "Tspo", "observed": "ligand displacement", "technique": "radioligand", "quantity": "pKi", "result": "< 5.00"}
{"Structure (SMILES)": "N=C(N)NCCC[C@H](NC(=O)[C@@H](N)CC(=O)O)C(=O)N[C@@H](Cc1ccccc1)C(=O)NCC(=O)O", "target": "Melanocortin receptor 4", "observed": "reporter gene", "mode": "agonist", "quantity": "pEC50", "result": "< 4.00"}
{"Structure (SMILES)": "CCOC(=O)[C@@]12C[C@@H]1[C@@H](n1ccc3c(NC4CC4)nc(C#Cc4ccccc4)nc31)[C@H](O)[C@@H]2O", "target": "Tspo", "observed": "ligand displacement", "technique": "radioligand", "quantity": "pKi", "result": "< 5.00"}
{"Structure (SMILES)": "CSCC[C@H](N)C(=O)NCC(=O)N[C@@H](Cc1c[nH]cn1)C(=O)N[C@@H](Cc1ccccc1)C(=O)N[C@@H](CCCNC(=N)N)C(=O)N[C@@H](Cc1c[nH]c2ccccc12)C(=O)O", "target": "Melanocortin receptor 4", "observed": "reporter gene", "mode": "agonist", "quantity": "pEC50", "result": 4.38}
{"Structure (SMILES)": "Cc1nc2ccc(NC(=O)CCNC(=O)CCCc3ccc(CC(C(=O)O)C(=O)O)cc3)cc2s1", "target": "L-lactate dehydrogenase A chain (LDHA, Homo sapiens, UniProt P00338)", "observed": "binding", "technique": "SPR", "quantity": "pKd", "result": 7.24}
